Reference: ChEMBL document CHEMBL4138257, “Long-Lasting and Fast-Acting in Vivo Efficacious Antiplasmodial Azepanylcarbazole Amino Alcohol” (ACS Med Chem Lett, 2017)
In brackets after ≈: the same amount, converted by molar mass. Activity calls are given as the source filed them. The calls are words filed in the database; no cut-off is given here.

Experiments:
Plasmodium falciparum [1] = test: Antiplasmodial activity against Plasmodium falciparum HB3 infected in human erythrocytes after 72 hrs by [3H]-hypoxanthine incorporation assay; format: functional, organism-based
Plasmodium falciparum [2] = test: Antiplasmodial activity against Plasmodium falciparum 3D7A infected in red blood cells at 2 times EC90; format: functional, organism-based
[3] = Kinetic solubility of the compound in FeSSIF at pH 5 after 24 hrs by HPLC analysis; format: physicochemical; conditions: read-out: Kinetic_solubility
Plasmodium falciparum [4] = test: Antiplasmodial activity against Plasmodium falciparum 3D7 infected in human erythrocytes engrafted in NOD-SCID IL-2Rgamma null mouse assessed as reduction in blood parasitemia at 10 to 30 mg/kg, po administered as single dose via gavage measured on day 4 post treatment by flow cytometry; format: functional, organism-based
Method in brief: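 Human-erythrocyte-engrafted SCID mice infected with P. falciparum 3D7 received one oral dose (1, 3, 10 or 30 mg·kg-1) on day 3 post-infection. Parasitemia was followed by flow cytometry, with a quantification limit of 0.01; vehicle controls n=3.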

Plasmodium falciparum [5] = test: Ratio of EC90 for Plasmodium falciparum NF54 infected in human erythrocytes to EC50 for Plasmodium falciparum NF54 infected in human erythrocytes; format: functional
[6] = Intrinsic clearance in monkey microsomes assessed per mg protein; format: ADME, Macaca mulatta, Microsome; conditions: rhesus monkey
[7] = Volume of distribution at steady state in CD1 mouse at 0.2 mg/kg, iv measured for 14 days; format: ADME, organism-based; conditions: in vivo, read-out: Vdss
Method in brief: (§1)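 Single iv administration, mouse dose 0.2 mg·kg-1. CL reported in L/h/kg and as % liver blood flow; Vss in L/kg.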

Plasmodium falciparum [8] = test: Antiplasmodial activity against Plasmodium falciparum V1/S infected in human erythrocytes after 72 hrs by [3H]-hypoxanthine incorporation assay; format: functional, organism-based
[9] = Kinetic solubility of the compound in PBS at pH 7.4 after 24 hrs by HPLC analysis; format: physicochemical; conditions: read-out: Kinetic_solubility
Plasmodium falciparum [10] = test: Antiplasmodial activity against Plasmodium falciparum TM90C2B infected in human erythrocytes after 72 hrs by [3H]-hypoxanthine incorporation assay; format: functional, organism-based
[11] = Fraction unbound in dog plasma at 1000 ng/mL by LC-MS analysis; format: ADME, cell-free, Canis lupus familiaris
[12] = Ratio of EC50 for Plasmodium falciparum V1/S infected in human erythrocytes to EC50 for Plasmodium falciparum NF54 infected in human erythrocytes; format: functional
[13] = Ratio of EC50 for Plasmodium falciparum TM90C2B infected in human erythrocytes to EC50 for Plasmodium falciparum NF54 infected in human erythrocytes; format: functional
Plasmodium falciparum [14] = test: Antiplasmodial activity against Plasmodium falciparum K1 infected in human erythrocytes after 72 hrs by [3H]-hypoxanthine incorporation assay; format: functional, organism-based
[15] = Kinetic solubility of the compound in FaSSIF at pH 6.5 after 24 hrs by HPLC analysis; format: physicochemical; conditions: read-out: Kinetic_solubility
[16] = Intrinsic clearance in dog microsomes assessed per mg protein; format: ADME, Canis lupus familiaris, Microsome
Plasmodium falciparum [17] = test: Antiplasmodial activity against Plasmodium falciparum Dd2 infected in human erythrocytes after 72 hrs by [3H]-hypoxanthine incorporation assay; format: functional, organism-based
[18] = Ratio of drug uptake in human blood to plasma; format: ADME; conditions: blood and plasma
[19] = Lipophilicity, log P of the compound; format: physicochemical; conditions: octanol/water
[20] = Ratio of EC50 for Plasmodium falciparum FCB infected in human erythrocytes to EC50 for Plasmodium falciparum NF54 infected in human erythrocytes; format: functional
[21] = Half life in rat at 0.5 mg/kg, po measured for 14 days; format: ADME, organism-based; conditions: in vivo
Plasmodium falciparum [22] = test: Antiplasmodial activity against Plasmodium falciparum FCB infected in human erythrocytes after 72 hrs by [3H]-hypoxanthine incorporation assay; format: functional, organism-based
[23] = Dissociation constant, pKa of the compound at pH 1.5; format: physicochemical
[24] = Intrinsic clearance in mouse microsomes assessed per mg protein; format: ADME, Microsome
[25] = Oral bioavailability in rat at 0.5 mg/kg measured for 14 days; format: ADME, organism-based; conditions: in vivo
[26] = Octanol-phosphate buffer partition co-efficient, log D of the compound at pH 7.4 after 1 hr by HPLC analysis; format: physicochemical
[27] = Clearance in dog at 0.2 mg/kg, iv measured for 14 days; format: ADME, organism-based, Canis lupus familiaris; conditions: in vivo; method in brief: as §1
[28] = Ratio of EC50 for Plasmodium falciparum K1 infected in human erythrocytes to EC50 for Plasmodium falciparum NF54 infected in human erythrocytes; format: functional
[29] = Ratio of EC50 for Plasmodium falciparum HB3 infected in human erythrocytes to EC50 for Plasmodium falciparum NF54 infected in human erythrocytes; format: functional
[30] = Oral bioavailability in dog at 0.5 mg/kg measured for 14 days; format: ADME, organism-based, Canis lupus familiaris; conditions: in vivo
[31] = Fraction unbound in mouse plasma at 1000 ng/mL by LC-MS analysis; format: ADME, cell-free
Plasmodium falciparum [32] = test: Antiplasmodial activity against Plasmodium falciparum 7G8 infected in human erythrocytes after 72 hrs by [3H]-hypoxanthine incorporation assay; format: functional, organism-based
[33] = Half life in CD1 mouse at 0.5 mg/kg, po measured for 14 days; format: ADME, organism-based; conditions: in vivo
Method in brief: (§2)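 Single po administration, mouse dose 0.5 mg·kg-1; plasma concentrations followed to obtain Cmax time and half-life. Bioavailability derived against single iv dosing.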

[34] = biological target: Voltage-gated inwardly rectifying potassium channel KCNH2 (Homo sapiens, UniProt Q12809); test: Inhibition of human ERG
Chain of Voltage-gated inwardly rectifying potassium channel KCNH2 (Q12809 whole entry): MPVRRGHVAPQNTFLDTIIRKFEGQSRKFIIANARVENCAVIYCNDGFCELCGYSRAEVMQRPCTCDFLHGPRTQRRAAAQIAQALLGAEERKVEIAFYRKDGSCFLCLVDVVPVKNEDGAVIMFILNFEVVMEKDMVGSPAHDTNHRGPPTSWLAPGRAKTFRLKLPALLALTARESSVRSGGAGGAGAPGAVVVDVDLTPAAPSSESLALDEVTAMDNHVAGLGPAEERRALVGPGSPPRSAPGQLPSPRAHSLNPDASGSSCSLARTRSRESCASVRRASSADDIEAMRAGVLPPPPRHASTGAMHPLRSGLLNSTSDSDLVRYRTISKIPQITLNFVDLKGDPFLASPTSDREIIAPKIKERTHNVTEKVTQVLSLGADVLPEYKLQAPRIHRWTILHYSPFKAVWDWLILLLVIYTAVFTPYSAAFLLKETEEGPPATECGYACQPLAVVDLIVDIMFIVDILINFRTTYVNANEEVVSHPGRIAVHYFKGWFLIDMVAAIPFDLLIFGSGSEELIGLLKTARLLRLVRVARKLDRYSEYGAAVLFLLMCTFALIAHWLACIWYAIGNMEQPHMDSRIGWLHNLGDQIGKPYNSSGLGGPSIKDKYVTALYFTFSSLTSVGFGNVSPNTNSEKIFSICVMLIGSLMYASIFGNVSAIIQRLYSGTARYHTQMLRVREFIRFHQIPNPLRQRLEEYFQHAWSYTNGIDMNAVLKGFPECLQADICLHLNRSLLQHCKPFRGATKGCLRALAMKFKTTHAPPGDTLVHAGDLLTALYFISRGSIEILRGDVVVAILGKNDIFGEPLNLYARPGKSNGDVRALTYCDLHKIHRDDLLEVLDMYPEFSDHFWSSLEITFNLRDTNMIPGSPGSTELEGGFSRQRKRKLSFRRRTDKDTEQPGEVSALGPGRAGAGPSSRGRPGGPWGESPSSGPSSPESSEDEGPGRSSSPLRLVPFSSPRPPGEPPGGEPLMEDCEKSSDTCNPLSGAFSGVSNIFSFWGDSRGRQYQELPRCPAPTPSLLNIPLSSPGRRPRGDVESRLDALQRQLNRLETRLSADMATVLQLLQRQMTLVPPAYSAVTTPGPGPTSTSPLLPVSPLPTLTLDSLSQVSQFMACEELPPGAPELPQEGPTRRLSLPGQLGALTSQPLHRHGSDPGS

[35] = Ratio of EC50 for Plasmodium falciparum Dd2 infected in human erythrocytes to EC50 for Plasmodium falciparum NF54 infected in human erythrocytes; format: functional
[36] = Ratio of EC50 for Plasmodium falciparum 7G8 infected in human erythrocytes to EC50 for Plasmodium falciparum NF54 infected in human erythrocytes; format: functional
Plasmodium falciparum [37] = test: Antiplasmodial activity against Plasmodium falciparum NF54 infected in human erythrocytes after 72 hrs by [3H]-hypoxanthine incorporation assay; format: functional, organism-based
[38] = Stability in human hepatocytes assessed as parent compound remaining after 5 hrs; format: ADME, cell-based, Hepatocyte; conditions: read-out: Stability
Method in brief: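 Human hepatocyte incubation extended to 5 h; parent remaining and metabolite formation assessed.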

[39] = Tmax in CD1 mouse at 0.5 mg/kg, po measured for 14 days; format: ADME, organism-based; conditions: in vivo; method in brief: as §2
Plasmodium falciparum [40] = test: Antiplasmodial activity against Plasmodium falciparum 3D7A infected in red blood cells assessed as log reduction in parasite viability at 3 times EC50 after 48 hrs by [3H]-hypoxanthine incorporation assay; format: functional
Method in brief: (§3)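 In vitro parasite reduction ratio (PRR) assay on P. falciparum 3D7A-infected erythrocytes exposed to drug at 10× or 3× EC50. Viability of treated parasites was measured by limiting serial dilution followed by monitoring of re-growth. Killing was expressed as log-unit reduction in viable parasites after 48 h.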

[41] = Ratio of EC50 for Plasmodium falciparum D6 infected in human erythrocytes to EC50 for Plasmodium falciparum NF54 infected in human erythrocytes; format: functional
Plasmodium falciparum [42] = test: Antiplasmodial activity against Plasmodium falciparum D6 infected in human erythrocytes after 72 hrs by [3H]-hypoxanthine incorporation assay; format: functional, organism-based
Plasmodium falciparum [43] = test: Antiplasmodial activity against schizont stage of Plasmodium falciparum 3D7A infected in red blood cells assessed as reduction in parasite viability at 3 to 10 times EC50 after 48 hrs by [3H]-hypoxanthine incorporation assay relative to ring stage; format: functional
[44] = Fraction unbound in human plasma at 1000 ng/mL by LC-MS analysis; format: ADME, cell-free
[45] = Half life in dog at 0.5 mg/kg, po measured for 14 days; format: ADME, organism-based, Canis lupus familiaris; conditions: in vivo; method in brief: as §2
[46] = Protein binding in brain (unknown origin); format: ADME, tissue-based; conditions: read-out: PB
[47] = Fraction unbound in rat plasma at 1000 ng/mL by LC-MS analysis; format: ADME, cell-free
[48] = Oral bioavailability in CD1 mouse at 0.5 mg/kg measured for 14 days; format: ADME, organism-based; conditions: in vivo; method in brief: as §2
[49] = Intrinsic clearance in rat microsomes assessed per mg protein; format: ADME, Microsome
Plasmodium falciparum [50] = test: Antiplasmodial activity against Plasmodium falciparum 3D7 infected in human erythrocytes engrafted in NOD-SCID IL-2Rgamma null mouse assessed as reduction in blood parasitemia administered as single dose via oral gavage […] by flow cytometry; format: functional; conditions: 3D7, po
Method in brief: (§4)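 SCID mice engrafted with human erythrocytes, infected with P. falciparum 3D7; single oral dose of 1, 3, 10 or 30 mg·kg-1 given day 3 after infection. Parasitemia measured by flow cytometry, lower limit of quantification 0.01; vehicle group n=3; chloroquine positive control. ED90 and AUC_ED90 are taken as the reduction at day 7 after infection versus vehicle-treated mice.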

[51] = Efflux ratio of apparent permeability from basolateral to apical side over apical to basolateral side in human Caco2 cells at 20 uM after 4 hrs in presence of human plasma by LC-MS analysis; format: ADME, cell-based; conditions: Caco-2
Method in brief: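 Caco-2 permeability was run with human plasma on both donor and acceptor sides to reduce non-specific binding. Apparent permeability (Papp, ×10^-6 cm/s) was corrected for the unbound concentration, and an efflux ratio was reported.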

[52] = Cmax in NOD-SCID IL-2Rgamma null mouse at 10 mg/kg measured up to 5 days; format: ADME, organism-based; parameters: dose 10 mg/kg; conditions: in vivo
Plasmodium falciparum [53] = test: Antiplasmodial activity against Plasmodium falciparum 3D7A infected in red blood cells assessed as log reduction in parasite viability at 10 times EC50 after 48 hrs by [3H]-hypoxanthine incorporation assay; format: functional; method in brief: as §3
[54] = Intrinsic clearance in human microsomes assessed per mg protein; format: ADME, Microsome
[55] = Clearance in CD1 mouse at 0.2 mg/kg, iv measured for 14 days; format: ADME, organism-based; conditions: in vivo; method in brief: as §1
[56] = Ratio of drug uptake in mouse blood to plasma; format: ADME; conditions: blood and plasma
[57] = Apparent permeability of the compound in human Caco2 cells at 20 uM after 4 hrs in presence of human plasma by LC-MS analysis; format: ADME, cell-based; conditions: Caco-2
Method in brief: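 Caco-2 permeability measured with human plasma in both donor and acceptor compartments to reduce non-specific binding. Papp corrected for the unbound concentration under these conditions; efflux ratio also reported.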

Plasmodium falciparum [58] = test: Antiplasmodial activity against Plasmodium falciparum 3D7 infected in human erythrocytes engrafted in NOD-SCID IL-2Rgamma null mouse assessed as reduction in peripheral blood parasitemia administered as single dose via oral gavage measured on […] by flow cytometry; format: functional, organism-based; method in brief: as §4

O[C@H]1CNCCC[C@@H]1n1c2ccc(C(F)(F)F)cc2c2cc(C(F)(F)F)ccc21
EC50 (Plasmodium falciparum [1]): 2.1 nM
Activity (Plasmodium falciparum [2]): Active
solubility kinetic at 24 h [3]: 83.5 µg/mL (≈ 201 µM)
Activity (Plasmodium falciparum [4]): Active
fold change (FC) (Plasmodium falciparum [5]): 2
microsomal CLint [6]: < 10 µL/min/mg
Vd [7]: 10 L/kg
EC50 (Plasmodium falciparum [8]): 1.3 nM
solubility kinetic at 24 h [9]: 1.5 µg/mL (≈ 3.6 µM)
EC50 (Plasmodium falciparum [10]): 3 nM
fraction unbound at 1000 ng/mL [11]: 0.013
Ratio EC50 [12]: 0.5
Ratio EC50 [13]: 1.2
EC50 (Plasmodium falciparum [14]): 0.7 nM
solubility kinetic at 24 h [15]: 10 µg/mL (≈ 24 µM)
microsomal CLint [16]: < 10 µL/min/mg
EC50 (Plasmodium falciparum [17]): 3.2 nM
blood plasma ratio [18]: 1.5
logP [19]: 4.6
Ratio EC50 [20]: 1.3
half-life [21]: 160 h
EC50 (Plasmodium falciparum [22]): 3 nM
pKa [23]: 8.05
microsomal CLint [24]: < 10 µL/min/mg
bioavailability [25]: 72%
logD at 1 h [26]: 4.1
clearance [27]: 2.98 mL/min/kg
Ratio EC50 [28]: 0.3
Ratio EC50 [29]: 0.9
bioavailability [30]: 100%
fraction unbound at 1000 ng/mL [31]: 0.026
EC50 (Plasmodium falciparum [32]): 0.4 nM
half-life [33]: 86 h
IC50 [34]: 1180 nM
Ratio EC50 [35]: 1.3
Ratio EC50 [36]: 0.2
fEC50 (Plasmodium falciparum [37]): 0.17 nM
EC50 (Plasmodium falciparum [37]; Plasmodium falciparum, NF54): 2.4 nM
remaining at 5 h [38]: 96%
Tmax [39]: 6 h
FC (Plasmodium falciparum [40]): 4.5
Ratio EC50 [41]: 1.4
EC50 (Plasmodium falciparum [42]): 3.4 nM
fold change (FC) (Plasmodium falciparum [43]): 2
fraction unbound at 1000 ng/mL [44]: 0.035
half-life [45]: 69 h
fraction unbound [46]: < 0.001
fraction unbound at 1000 ng/mL [47]: 0.025
bioavailability [48]: 97%
microsomal CLint [49]: < 10 µL/min/mg
ED90 (Plasmodium falciparum [50]): 3.6 mg/kg
efflux ratio at 4 h, 20 µM [51]: 0.8
Cmax [52]: 1000 nM
FC (Plasmodium falciparum [53]): 4.8
microsomal CLint [54]: < 10 µL/min/mg
clearance [55]: 2.6 mL/min/kg
blood plasma ratio [56]: 1.6
Papp at 4 h, 20 µM [57]: 120 ×10⁻⁶ cm/s
AUCED90 (Plasmodium falciparum [58]): 2.2 µg.hr/ml/day

C1CCCNCC1 [AZEPANE]
pKa [23]: 8.05

CCN(CC)CCCC(C)Nc1ccnc2cc(Cl)ccc12 (stereo unspecified) [CHLOROQUINE]
ED50 (Plasmodium falciparum [50]): 2.8 mg/kg
